# ChEMBL document CHEMBL1124493, “Synthesis and tumor uptake of 5-82Br- and 5-131I-labeled 5-halo-1-(2-fluoro-2-deoxy-beta-D-ribofuranosyl)uracils” (J Med Chem, 1989)
# pKi: −log10 of the molar value.
# Test system: Nucleic Acid
# Assay: Incorporation of compound into DNA of human and mammalian cells, by replacing thymidine
# Assay type: functional
row,Compound,Replacement [%]
1,O=c1[nH]c(=O)n([C@H]2C[C@H](O)[C@@H](CO)O2)cc1Br [BROXURIDINE],43

# Species: Mus musculus
# Assay: Inhibition constant for influx competition with [6-3H]thymidine in mouse erythrocytes
# Assay type: functional
# Outline: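 Freshly harvested mouse erythrocytes were exposed to various concentrations of test nucleoside and [6-3H]thymidine, and zero-trans thymidine influx was measured. Extracellular [6-3H]thymidine was measured over time by liquid scintillation counting of aliquots. The Ki for competition at the nucleoside transporter was derived by previously described methods.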
row,Compound,pKi
1,Cc1cn([C@H]2C[C@H](O)[C@@H](CO)O2)c(=O)[nH]c1=O [DOXRIBTIMINE],4.10
2,O=c1ccn([C@@H]2O[C@H](CO)[C@@H](O)[C@H]2F)c(=O)[nH]1,3.92

# Continued, values first:
row,pKi,Compound
1,3.89,O=c1ccn([C@H]2C[C@H](O)[C@@H](CO)O2)c(=O)[nH]1 [DEOXYURIDINE]
2,3.68,O=c1[nH]c(=O)n([C@H]2C[C@H](O)[C@@H](CO)O2)cc1I [IDOXURIDINE]
3,3.85,O=c1[nH]c(=O)n([C@H]2C[C@H](O)[C@@H](CO)O2)cc1Br [BROXURIDINE]
